SMILES strings stand for the structures. “Also recorded” adds a separate entry of the source.

Results on two compounds are retold here after article PMC11439338 (BMC Chemistry, 2024).

Assay [1] relates to mushroom tyrosinase (EC 1.14.18.1). Briefly: In vitro mushroom tyrosinase inhibition assay. The class given is biochemical. Particulars: SAR discussion.
Assay [2] concerns the target mushroom tyrosinase (Agaricus bisporus, UniProt C7FF04). Kind of assay: Kinetic study of tyrosinase inhibition. The class given is biochemical. Put shortly: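 Mushroom tyrosinase diphenolase activity; test compound in DMSO, pre-incubated 20 min at 28 °C with enzyme (added as 600 U mL−1 solution) in 50 mM phosphate buffer pH 6.8. Inhibitor 5–50 µM; L-Dopa 0.1–1.5 mM. Dopachrome at 490 nm read each minute for 10 min; initial velocity from linear segment. Lineweaver–Burk plots gave Km and Vmax; Ki from slope versus inhibitor concentration.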

Chain of mushroom tyrosinase (C7FF04 1-392): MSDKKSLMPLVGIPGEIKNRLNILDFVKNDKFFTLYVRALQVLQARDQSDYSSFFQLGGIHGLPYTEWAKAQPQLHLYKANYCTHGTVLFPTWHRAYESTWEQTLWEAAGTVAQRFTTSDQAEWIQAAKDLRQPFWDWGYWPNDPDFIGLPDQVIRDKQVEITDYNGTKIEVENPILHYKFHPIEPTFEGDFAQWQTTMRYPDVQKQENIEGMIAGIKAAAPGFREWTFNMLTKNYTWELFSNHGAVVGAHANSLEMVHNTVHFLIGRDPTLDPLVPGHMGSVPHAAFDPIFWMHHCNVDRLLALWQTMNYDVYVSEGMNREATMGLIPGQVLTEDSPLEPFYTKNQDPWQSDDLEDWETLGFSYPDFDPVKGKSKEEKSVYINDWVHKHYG

Regarding `CC1(C)CC(=O)C2=C(C1)OC(N)=C(C#N)C2c1ccc(OCc2ccc(F)cc2)cc1` (stereo not drawn) [6c, 2-Amino-4-(4-((4-fluorobenzyl)oxy)phenyl)-7,7-dimethyl-5-oxo-5,6,7,8-tetrahydro-4H-chromene-3-carbonitrile], the “activity against tyrosinase (in words)” value in assay [1] was “no activity”. In turn, `CC1(C)CC(=O)C2=C(C1)OC(N)=C(C#N)C2c1ccc(OCc2ccc(C#N)cc2)cc1` (stereo not drawn) [6f, 2-Amino-4-(4-((4-cyanobenzyl)oxy)phenyl)-7,7-dimethyl-5-oxo-5,6,7,8-tetrahydro-4H-chromene-3-carbonitrile] showed a Ki in assay [2] of 16.1 µM. The type of inhibition entry in assay [2] (Lineweaver-Burk plot, L-Dopa substrate) is “competitive inhibition; also recorded: competitive inhibitor”.
